{"source": "the RNAGym collection of RNA variant scans (doi:10.1002/anie.201605470)", "parents": {"B1": {"name": "Osa-1-4 twister ribozyme (parent)", "chain": "CCGCCUAACACUGCCAAUGCCGGUCCCAAGCCCGGAUAAAAGUGGAGGGGGCGG"}}, "data": [{"variants_of": "B1", "assay": "self-cleavage, relative activity (ratio to wild type); higher = more cleavage; co-transcriptional", "outline": "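The 48 positions downstream of the cleavage site in a 54-nucleotide Oryza sativa twister ribozyme template were synthesised at 97 % wild-type base and 1 % of each other base. The template was transcribed in vitro at 37 °C for 2 h, with self-cleavage allowed during transcription. Reads with or without upstream sequence after deep sequencing marked cleavage status, and relative activity is fraction cleaved normalised to wild type.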", "values": [{"variant": "CCGCCUAACACUGCCAAUGCCGGUCCCAAACCCGGAUAAAAGUGGAGGGGUCGG", "note": "[G30A G51U]", "self-cleavage": 0.04}, {"variant": "CCGCCUAACACUGCCAAUGCCGGUCCCAAACCCGGAUAAAAGUGGAGGGGCCGG", "note": "[G30A G51C]", "self-cleavage": 0.02}, {"variant": "CCGCCUAACACUGCCAAUGCCGGUCCCAAACCCGGAUAAAAGUGGAGGGGACGG", "note": "[G30A G51A]", "self-cleavage": 0.04}, {"variant": "CCGCCUAACACUGCCAAUGCCGGUCCCAAACCCGGAUAAAAGUUGAGGGGGCGG", "note": "[G30A G44U]", "self-cleavage": 0.04}, {"variant": "CCGCCUAACACUGCCAAUGCCGGUCCCAAACCCGGAUAAAAGUCGAGGGGGCGG", "note": "[G30A G44C]", "self-cleavage": 0.04}, {"variant": "CCGCCUAACACUGCCAAUGCCGGUCCCAAACCCGGAUAAAAGUAGAGGGGGCGG", "note": "[G30A G44A]", "self-cleavage": 0.04}, {"variant": "CCGCCUAACACUGCCAAUGCCGGUCCCAAACCCGGAUAAAAGUGGAGGGGGCAG", "note": "[G30A G53A]", "self-cleavage": 0.03}, {"variant": "CCGCCUAACACUGCCAAUGCCGGUCCCAAACCCGGAUAAAAGUGGAGGGGGCCG", "note": "[G30A G53C]", "self-cleavage": 0.03}, {"variant": "CCGCCUAACACUGCCAAUGCCGGUCCCAAACCCGGAUAAAAGUGGAGGGGGCUG", "note": "[G30A G53U]", "self-cleavage": 0.04}, {"variant": "CCGCCUAACACUGCCAAUGCCGGUCCCAACCCCGAAUAAAAGUGGAGGGGGCGG", "note": "[G30C G35A]", "self-cleavage": 0.05}, {"variant": "CCGCCUAACACUGCCAAUGCCGGUCCCAACCCCGUAUAAAAGUGGAGGGGGCGG", "note": "[G30C G35U]", "self-cleavage": 0.04}, {"variant": "CCGCCUAACACUGCCAAUGCCGGUCCCAACCCCGCAUAAAAGUGGAGGGGGCGG", "note": "[G30C G35C]", "self-cleavage": 0.04}, {"variant": "CCGCCUAACACUGCCAAUGCCGGUCCCAAACCCGGAUAAAAGUGCAGGGGGCGG", "note": "[G30A G45C]", "self-cleavage": 0.02}, {"variant": "CCGCCUAACACUGCCAAUGCCGGUCCCAAACCCGGAUAAAAGUGUAGGGGGCGG", "note": "[G30A G45U]", "self-cleavage": 0.02}, {"variant": "CCGCCUAACACUGCCAAUGCCGGUCCCAAACCCGGAUAAAAGUGAAGGGGGCGG", "note": "[G30A G45A]", "self-cleavage": 0.03}, {"variant": "CCGCCUAACACUGCCAAUGCCGGUCCCAACCCCGGAUAAAAGUUGAGGGGGCGG", "note": "[G30C G44U]", "self-cleavage": 0.04}, {"variant": "CCGCCUAACACUGCCAAUGCCGGUCCCAACCCCGGAUAAAAGUAGAGGGGGCGG", "note": "[G30C G44A]", "self-cleavage": 0.03}, {"variant": "CCGCCUAACACUGCCAAUGCCGGUCCCAACCCCGGAUAAAAGUCGAGGGGGCGG", "note": "[G30C G44C]", "self-cleavage": 0.04}, {"variant": "CCGCCUAACACUGCCAAUGCCGGUCCCAAACCCGGAUAAAACUGGAGGGGGCGG", "note": "[G30A G42C]", "self-cleavage": 0.03}, {"variant": "CCGCCUAACACUGCCAAUGCCGGUCCCAAACCCGGAUAAAAUUGGAGGGGGCGG", "note": "[G30A G42U]", "self-cleavage": 0.02}, {"variant": "CCGCCUAACACUGCCAAUGCCGGUCCCAAACCCGGAUAAAAAUGGAGGGGGCGG", "note": "[G30A G42A]", "self-cleavage": 0.04}, {"variant": "CCGCCUAACACUGCCAAUGCCGGUCCCAACCCCUGAUAAAAGUGGAGGGGGCGG", "note": "[G30C G34U]", "self-cleavage": 0.04}, {"variant": "CCGCCUAACACUGCCAAUGCCGGUCCCAACCCCAGAUAAAAGUGGAGGGGGCGG", "note": "[G30C G34A]", "self-cleavage": 0.07}, {"variant": "CCGCCUAACACUGCCAAUGCCGGUCCCAACCCCCGAUAAAAGUGGAGGGGGCGG", "note": "[G30C G34C]", "self-cleavage": 0.04}, {"variant": "CCGCCUAACACUGCCAAUGCCGGCCCCAUGCCCGGAUAAAAGUGGAGGGGGCGG", "note": "[A29U U24C]", "self-cleavage": 0.06}, {"variant": "CCGCCUAACACUGCCAAUGCCGGACCCAUGCCCGGAUAAAAGUGGAGGGGGCGG", "note": "[A29U U24A]", "self-cleavage": 0.32}, {"variant": "CCGCCUAACACUGCCAAUGCCGGGCCCAUGCCCGGAUAAAAGUGGAGGGGGCGG", "note": "[A29U U24G]", "self-cleavage": 0.01}, {"variant": "CCGCCUAACACUGCCAAUGCCGGUCCCAAACCCGGAUAAAAGUGGAAGGGGCGG", "note": "[G30A G47A]", "self-cleavage": 0.03}, {"variant": "CCGCCUAACACUGCCAAUGCCGGUCCCAAACCCGGAUAAAAGUGGAUGGGGCGG", "note": "[G30A G47U]", "self-cleavage": 0.02}, {"variant": "CCGCCUAACACUGCCAAUGCCGGUCCCAAACCCGGAUAAAAGUGGACGGGGCGG", "note": "[G30A G47C]", "self-cleavage": 0.02}, {"variant": "CCGCCUAACACCGCCAAUGCCGGUCCCAAACCCGGAUAAAAGUGGAGGGGGCGG", "note": "[G30A U12C]", "self-cleavage": 0.03}, {"variant": "CCGCCUAACACAGCCAAUGCCGGUCCCAAACCCGGAUAAAAGUGGAGGGGGCGG", "note": "[G30A U12A]", "self-cleavage": 0.03}, {"variant": "CCGCCUAACACGGCCAAUGCCGGUCCCAAACCCGGAUAAAAGUGGAGGGGGCGG", "note": "[G30A U12G]", "self-cleavage": 0.02}, {"variant": "CCGCCUAACACUGCCAACGCCGGUCCCAAACCCGGAUAAAAGUGGAGGGGGCGG", "note": "[G30A U18C]", "self-cleavage": 0.04}, {"variant": "CCGCCUAACACUGCCAAAGCCGGUCCCAAACCCGGAUAAAAGUGGAGGGGGCGG", "note": "[G30A U18A]", "self-cleavage": 0.07}, {"variant": "CCGCCUAACACUGCCAAGGCCGGUCCCAAACCCGGAUAAAAGUGGAGGGGGCGG", "note": "[G30A U18G]", "self-cleavage": 0.06}, {"variant": "CCGCCUAACACUGCCAAUGCCGGUCCCAAACCCGGAUAAAAGCGGAGGGGGCGG", "note": "[G30A U43C]", "self-cleavage": 0.02}, {"variant": "CCGCCUAACACUGCCAAUGCCGGUCCCAAACCCGGAUAAAAGGGGAGGGGGCGG", "note": "[G30A U43G]", "self-cleavage": 0.04}, {"variant": "CCGCCUAACACUGCCAAUGCCGGUCCCAAACCCGGAUAAAAGAGGAGGGGGCGG", "note": "[G30A U43A]", "self-cleavage": 0.04}, {"variant": "CCGCCUAACACUGCCAAUGCCGGUCCCAAACCCGGAUAAAAGUGGAGGCGGCGG", "note": "[G30A G49C]", "self-cleavage": 0.02}, {"variant": "CCGCCUAACACUGCCAAUGCCGGUCCCAAACCCGGAUAAAAGUGGAGGUGGCGG", "note": "[G30A G49U]", "self-cleavage": 0.03}, {"variant": "CCGCCUAACACUGCCAAUGCCGGUCCCAAACCCGGAUAAAAGUGGAGGAGGCGG", "note": "[G30A G49A]", "self-cleavage": 0.02}, {"variant": "CCGCCUAACACUGCCAAUGCCGGUCCCAAACCCGGAAAAAAGUGGAGGGGGCGG", "note": "[G30A U37A]", "self-cleavage": 0.03}, {"variant": "CCGCCUAACACUGCCAAUGCCGGUCCCAAACCCGGAGAAAAGUGGAGGGGGCGG", "note": "[G30A U37G]", "self-cleavage": 0.05}, {"variant": "CCGCCUAACACUGCCAAUGCCGGUCCCAAACCCGGACAAAAGUGGAGGGGGCGG", "note": "[G30A U37C]", "self-cleavage": 0.03}, {"variant": "CCGCCUAACACUGCCAAUGCCGGUCCCAACCCCGGAUAAAAGUGGAUGGGGCGG", "note": "[G30C G47U]", "self-cleavage": 0.03}, {"variant": "CCGCCUAACACUGCCAAUGCCGGUCCCAACCCCGGAUAAAAGUGGAAGGGGCGG", "note": "[G30C G47A]", "self-cleavage": 0.03}, {"variant": "CCGCCUAACACUGCCAAUGCCGGUCCCAACCCCGGAUAAAAGUGGACGGGGCGG", "note": "[G30C G47C]", "self-cleavage": 0.02}]}]}
